Here are results for eleven compounds from ChEMBL document CHEMBL1782029, “Synthesis and biological evaluation of N-substituted benzo[c]phenanthrolines and benzo[c]phenanthrolinones as antiproliferative agents” (Eur J Med Chem, 2011).

pIC50: −log10 of the molar value. The source made the active and inactive calls. The calls are words filed in the database; no cut-off is given here.

The target in experiment [1] is T1, DNA topoisomerase 1 (Homo sapiens) (UniProt P11387).
T1 sequence (whole entry): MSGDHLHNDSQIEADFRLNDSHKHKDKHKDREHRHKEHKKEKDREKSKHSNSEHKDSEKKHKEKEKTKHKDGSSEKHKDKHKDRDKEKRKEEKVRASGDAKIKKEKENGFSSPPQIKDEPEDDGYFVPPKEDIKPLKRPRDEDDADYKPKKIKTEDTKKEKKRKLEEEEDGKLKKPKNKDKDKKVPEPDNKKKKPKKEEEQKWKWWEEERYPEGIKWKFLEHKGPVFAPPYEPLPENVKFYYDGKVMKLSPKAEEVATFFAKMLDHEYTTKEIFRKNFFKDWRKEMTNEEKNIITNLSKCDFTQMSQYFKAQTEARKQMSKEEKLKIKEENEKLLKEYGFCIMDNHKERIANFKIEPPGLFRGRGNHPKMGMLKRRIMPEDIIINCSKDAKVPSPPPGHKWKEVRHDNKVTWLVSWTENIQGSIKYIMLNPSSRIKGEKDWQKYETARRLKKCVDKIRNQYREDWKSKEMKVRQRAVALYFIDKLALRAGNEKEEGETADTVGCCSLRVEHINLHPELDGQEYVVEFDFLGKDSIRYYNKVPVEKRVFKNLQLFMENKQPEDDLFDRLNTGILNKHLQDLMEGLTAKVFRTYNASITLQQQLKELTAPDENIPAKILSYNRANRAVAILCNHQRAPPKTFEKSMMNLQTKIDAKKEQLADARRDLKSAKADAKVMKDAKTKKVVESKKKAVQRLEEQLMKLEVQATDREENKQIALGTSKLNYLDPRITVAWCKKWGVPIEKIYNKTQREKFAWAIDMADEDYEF
Briefly: Inhibition of human recombinant topoisomerase 1-mediated relaxation of supercoiled pUC19 DNA assessed as formation of nicked DNA at 0.1 to 5 uM using ethidium bromide staining by agarose gel electrophoresis. The procedure, abridged: (§1)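 Supercoiled pUC19 plasmid (130 ng) was incubated with 4 units of human recombinant Top1 at 37 °C for 45 min in relaxation buffer (50 mM Tris pH 7.8, 50 mM KCl, 10 mM MgCl2, 1 mM DTT, 1 mM EDTA, 1 mM ATP) with increasing compound concentrations. Products were resolved on 1% agarose at room temperature, 2 h at 120 V, then stained with ethidium bromide and imaged under UV.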

Experiment [2] addresses DNA topoisomerase 2-alpha (Homo sapiens) (UniProt P11388). Briefly: Inhibition of human topoisomerase 2 assessed as formation of nicked form of supercoiled pUC19 DNA at 50 uM after 45 mins using ethidium bromide staining by agarose gel analysis.
Experiment [3] has as its target T1, DNA topoisomerase 1 (Homo sapiens). Briefly: Inhibition of human recombinant topoisomerase 1 assessed as cleavage of 117-mer DNA fragment at 0.5 to 5 uM using ethidium bromide staining by agarose gel electrophoresis analysis.
Experiment [4] has as its system Calf thymus DNA. Briefly: Binding affinity to calf thymus DNA by circular dichroism analysis. It counts as nucleic-acid assay. As to conditions: Bos taurus.
The target in experiment [5] is DNA topoisomerase 2-alpha (Homo sapiens) (UniProt P11388). In words: Inhibition of human topoisomerase 2 assessed as formation of linear form of supercoiled pUC19 DNA at 50 uM after 45 mins using ethidium bromide staining by agarose gel analysis.
The test system of experiment [6] is HT-29. In words: Cytotoxicity against human HT-29 cells after 72 hrs by MTS assay. The class given is functional, cell-based. Particulars: HT-29, 72 h. Background: Tetrazolium assays rely on reduction of a dye to a coloured formazan, in cell work by metabolically active cells.
The subject of experiment [7] is Calf thymus DNA. Briefly: Binding affinity to calf thymus DNA at 20 uM by UV-vis spectrophotometry analysis. The class given is nucleic-acid assay. As to conditions: Bos taurus.
For experiment [8], the target named is T1, DNA topoisomerase 1 (Homo sapiens). In words: Inhibition of camptothecin-induced poisoning effect of human topoisomerase 1 assessed as suppression of CPT-induced 117 bp DNA cleavage by SDS-PAGE analysis.
Experiment [9] has the same target. Briefly: Inhibition of human recombinant topoisomerase 1-mediated relaxation of supercoiled pUC19 DNA assessed as formation of nicked DNA at 1 to 50 uM using ethidium bromide staining by agarose gel electrophoresis. Put shortly:
as §1

In experiment [10] the test system is HT-29. Briefly: Cell cycle arrest in human HT-29 cells at G2/M phase at 0.1 to 2.5 uM after 48 hrs using propidium iodide staining by FACS analysis. The class given is functional, cell-based. Put shortly:
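Exponentially growing HT-29 colon carcinoma cells (300,000 per well) were plated for 24 h, then exposed to 0.1, 1 or 2.5 µM compound for 48 h. Cells were fixed, stained with propidium iodide and analysed by flow cytometry (FACScan).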
(In general: Flow cytometry measures light scatter and fluorescence of single cells or particles in a stream.)

Experiment [11] deals with T1, DNA topoisomerase 1 (Homo sapiens). Briefly: Inhibition of human recombinant topoisomerase 1-mediated relaxation of supercoiled pUC19 DNA assessed as formation of nicked DNA at 0.2 to 10 uM using ethidium bromide staining by agarose gel electrophoresis. Put shortly: as §1
Another experiment has as its system Nucleic Acid. In words: Binding affinity to 265 bp of 3'-end-radio-labelled DNA fragment at 0.5 to 5 uM treated 15 mins before Dnase 1-mediated digestion by footprinting assay. It counts as nucleic-acid assay. The procedure, abridged: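 DNase I footprinting. It was equilibrated with compound for 15 min at 37 °C, then digested 3 min with DNase I (0.01 unit/ml) in 20 mM NaCl, 2 mM MgCl2, 2 mM MnCl2, pH 7.3. Samples were lyophilised, denatured at 90 °C and run on an 8% denaturing polyacrylamide gel.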

Experiment [12] deals with T1, DNA topoisomerase 1 (Homo sapiens). In words: Inhibition of human recombinant topoisomerase 1 assessed as cleavage of 117-mer DNA fragment at 20 to 50 uM using ethidium bromide staining by agarose gel electrophoresis analysis.
Experiment [13] deals with DNA topoisomerase 2-alpha (Homo sapiens) (UniProt P11388). As to conditions: 50 uM.
Experiment [14] has the same target. Particulars: 50 uM. This is another data set of the same source.

Sequence of DNA topoisomerase 2-alpha (Homo sapiens) (P11388 whole entry, the tested form may be a part): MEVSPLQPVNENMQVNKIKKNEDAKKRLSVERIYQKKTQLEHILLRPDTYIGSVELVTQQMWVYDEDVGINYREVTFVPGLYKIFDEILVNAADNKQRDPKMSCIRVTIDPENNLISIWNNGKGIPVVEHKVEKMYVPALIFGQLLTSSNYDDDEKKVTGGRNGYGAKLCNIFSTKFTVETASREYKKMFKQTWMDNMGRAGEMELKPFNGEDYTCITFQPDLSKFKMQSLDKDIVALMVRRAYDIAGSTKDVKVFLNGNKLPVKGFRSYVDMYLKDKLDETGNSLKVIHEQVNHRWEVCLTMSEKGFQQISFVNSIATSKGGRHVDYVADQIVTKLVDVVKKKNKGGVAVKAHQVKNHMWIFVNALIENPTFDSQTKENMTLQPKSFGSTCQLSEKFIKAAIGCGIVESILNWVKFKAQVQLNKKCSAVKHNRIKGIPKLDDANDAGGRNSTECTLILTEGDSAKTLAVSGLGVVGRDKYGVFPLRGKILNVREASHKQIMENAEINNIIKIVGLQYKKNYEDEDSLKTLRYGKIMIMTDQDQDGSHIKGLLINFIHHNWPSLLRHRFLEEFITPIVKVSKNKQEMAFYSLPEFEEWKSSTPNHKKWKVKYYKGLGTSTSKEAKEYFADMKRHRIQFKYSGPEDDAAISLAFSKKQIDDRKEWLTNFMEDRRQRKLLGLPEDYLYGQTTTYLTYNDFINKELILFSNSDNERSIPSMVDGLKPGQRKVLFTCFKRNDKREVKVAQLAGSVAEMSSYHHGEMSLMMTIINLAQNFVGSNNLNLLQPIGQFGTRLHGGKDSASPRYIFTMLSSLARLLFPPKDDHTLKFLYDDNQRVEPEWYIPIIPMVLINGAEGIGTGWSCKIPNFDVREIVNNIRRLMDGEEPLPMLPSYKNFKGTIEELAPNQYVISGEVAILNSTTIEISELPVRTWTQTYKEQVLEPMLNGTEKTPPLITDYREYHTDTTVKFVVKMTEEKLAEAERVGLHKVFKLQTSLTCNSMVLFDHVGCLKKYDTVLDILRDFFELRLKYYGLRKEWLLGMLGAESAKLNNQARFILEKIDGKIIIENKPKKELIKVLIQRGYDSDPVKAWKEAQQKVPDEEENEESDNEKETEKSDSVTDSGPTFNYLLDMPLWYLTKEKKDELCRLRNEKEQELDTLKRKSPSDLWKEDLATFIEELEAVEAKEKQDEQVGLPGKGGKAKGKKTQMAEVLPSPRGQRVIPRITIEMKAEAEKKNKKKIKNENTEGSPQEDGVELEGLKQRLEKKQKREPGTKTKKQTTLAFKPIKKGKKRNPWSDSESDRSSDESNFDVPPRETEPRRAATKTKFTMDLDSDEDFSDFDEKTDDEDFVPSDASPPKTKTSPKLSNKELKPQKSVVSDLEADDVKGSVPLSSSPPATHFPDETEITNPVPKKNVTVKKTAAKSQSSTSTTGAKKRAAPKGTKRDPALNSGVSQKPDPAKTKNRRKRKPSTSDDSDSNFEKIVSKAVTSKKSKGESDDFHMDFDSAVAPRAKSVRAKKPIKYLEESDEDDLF

Turning to `COc1cc2c[n+](C)c3c4cc5c(cc4ccc3c2cc1OC)OCO5` [NITIDINE CHLORIDE], the “Top1 relaxation inhibition (qualitative call)” value in experiment [1] is “Active”. For the same compound, the inhibition result in experiment [2], in experiment [3] and in experiment [5] was “inactive” in each case. The result in the experiment on Calf thymus DNA [4] and in the experiment on Calf thymus DNA [7] was Active. Further, the pIC50 (in general, −log10 of the IC50, conventionally taken in molar units) in the experiment with HT-29 [6] is 5.56.

For `COc1cc2c(=O)n(CCN(C)C)c3c4cccnc4ccc3c2cc1OC`, the inhibition result in [8] is “Dose-dependent effect”. Moreover, in [3], the inhibition result is “inactive”. The outcome in the experiment on Calf thymus DNA [4] and in the experiment with Calf thymus DNA [7] was Active. For the same compound, the “Topoisomerase 1 inhibition (active/inactive)” value in experiment [9] is “Active”. For the same compound, the negative logarithm of the IC50 (pIC50) with HT-29 [6] is 5.78.

For the compound `CCN(CC)CCn1c(=O)c2cc(OC)c(OC)cc2c2ccc3ncccc3c21`, the inhibition entry in [8] was “Dose-dependent effect”. The inhibition entry in experiment [3] is “inactive”. The result with Calf thymus DNA [4] and with Calf thymus DNA [7] was Active. Moreover, the “Topoisomerase 1 inhibition (active/inactive)” value in [9] was “Active”. The compound further showed a negative-log IC50 (pIC50) in the experiment with HT-29 [6] of 5.58.

Regarding `COc1cc2c(NCCN(C)C)nc3c4ccncc4ccc3c2cc1OC`, the “Top1 relaxation inhibition (qualitative call)” value in [1] was “Active”. Besides, the inhibition result in [2], in experiment [5] and in experiment [12] was “inactive” throughout. Further, in [8], the inhibition result was “Dose-dependent effect”. Besides, the result with Calf thymus DNA [4], with HT-29 [10] and in the experiment on Calf thymus DNA [7] was Active. Further, the inhibition entry (in experiment [11]; in the experiment with Nucleic Acid) was “Active” in each case. This compound gave a negative-log IC50 (pIC50) in the experiment with HT-29 [6] of 5.99.

Regarding `COc1cc([C@@H]2c3cc4c(cc3[C@@H](O[C@@H]3O[C@@H]5CO[C@@H](C)O[C@H]5[C@H](O)[C@H]3O)[C@H]3COC(=O)[C@H]23)OCO4)cc(OC)c1O`, the inhibition result in [13] and in [14] was “Active” in each case.

Regarding `COc1cc2c(=O)n(CCCN(C)C)c3c4ccncc4ccc3c2cc1OC`, the inhibition entry in experiment [8] was “Dose-dependent effect”. Besides, the inhibition result in experiment [3] was “inactive”. The result in the experiment with Calf thymus DNA [4] and in the experiment with Calf thymus DNA [7] was Active. Besides, the “Topoisomerase 1 inhibition (active/inactive)” value in [9] is “Active”. The negative-log IC50 (pIC50) in the experiment with HT-29 [6] was 5.21.

Take `CN(C)CCCNc1nc2c3cccnc3ccc2c2cc3c(cc12)OCO3`: the inhibition result in experiment [8] is “Dose-dependent effect”. Also, in experiment [3], the inhibition entry was “inactive”. For the same compound, the result in the experiment with Calf thymus DNA [4] and with Calf thymus DNA [7] was Active. Moreover, in [9], the “Topoisomerase 1 inhibition (active/inactive)” value is “Active”. Further, the inhibition result in the experiment with Nucleic Acid was “Active”. Moreover, the negative logarithm of the IC50 (pIC50) in the experiment on HT-29 [6] is 5.76.

In the case of `CCN(CC)CCn1c(=O)c2cc(OC)c(OC)cc2c2ccc3cnccc3c21`, the inhibition result in experiment [8] is “Dose-dependent effect”. Moreover, the inhibition result in [3] is “inactive”. Moreover, the outcome with Calf thymus DNA [4] and in the experiment on Calf thymus DNA [7] was Active. For the same compound, in experiment [9], the “Topoisomerase 1 inhibition (active/inactive)” value was “Active”. In addition, the negative logarithm of the IC50 (pIC50) in the experiment with HT-29 [6] was 5.74.

In the case of `CCN(CC)CCCNc1nc2c3cccnc3ccc2c2cc3c(cc12)OCO3`, the inhibition entry in experiment [2], in experiment [5] and in [12] was “inactive” each time. Also, the inhibition result in experiment [8] was “Dose-dependent effect”. The outcome in the experiment with Calf thymus DNA [4] and in the experiment with Calf thymus DNA [7] was Active. In [11], the inhibition entry was “Active”. The compound also showed a negative-log IC50 (pIC50) in the experiment with HT-29 [6] of 5.74.

As to `COc1cc2c(=O)n(CCCN(C)C)c3c4cccnc4ccc3c2cc1OC`, in experiment [8], the inhibition result is “Dose-dependent effect”. Further, the outcome in the experiment with Calf thymus DNA [4] and in the experiment with Calf thymus DNA [7] was Active. For the same compound, the “Topoisomerase 1 inhibition (active/inactive)” value in experiment [9] was “Active”. Further, the pIC50 in the experiment with HT-29 [6] is 5.30.

In the case of `COc1cc2c(=O)n(CCN(C)C)c3c4ccncc4ccc3c2cc1OC`, the inhibition result in experiment [8] was “Dose-dependent effect”. Moreover, the inhibition entry in experiment [3] was “inactive”. For the same compound, the result in the experiment with Calf thymus DNA [4] and in the experiment on Calf thymus DNA [7] was Active. Besides, in experiment [9], the “Topoisomerase 1 inhibition (active/inactive)” value was “Active”. In addition, in the experiment with HT-29 [6], the negative-log IC50 (pIC50) was 5.85.
